Source: PubChem (several laboratories)
Shown are actives, neighbours in structure and some others; about 1.3% of the full set was active somewhere.
HKDC1 inhibitor: inhibitors of human hexokinase HKDC1; Q2TB90; recombinant HKDC1, G6PDH/diaphorase resazurin coupled fluorescence; inhibition, % at 20 µM; actives 0.16% (n = 340,000);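 active = inhibition above about 35% when tested at 20 µM, limit read from the data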
Target sequence (Q2TB90 whole entry, looked up): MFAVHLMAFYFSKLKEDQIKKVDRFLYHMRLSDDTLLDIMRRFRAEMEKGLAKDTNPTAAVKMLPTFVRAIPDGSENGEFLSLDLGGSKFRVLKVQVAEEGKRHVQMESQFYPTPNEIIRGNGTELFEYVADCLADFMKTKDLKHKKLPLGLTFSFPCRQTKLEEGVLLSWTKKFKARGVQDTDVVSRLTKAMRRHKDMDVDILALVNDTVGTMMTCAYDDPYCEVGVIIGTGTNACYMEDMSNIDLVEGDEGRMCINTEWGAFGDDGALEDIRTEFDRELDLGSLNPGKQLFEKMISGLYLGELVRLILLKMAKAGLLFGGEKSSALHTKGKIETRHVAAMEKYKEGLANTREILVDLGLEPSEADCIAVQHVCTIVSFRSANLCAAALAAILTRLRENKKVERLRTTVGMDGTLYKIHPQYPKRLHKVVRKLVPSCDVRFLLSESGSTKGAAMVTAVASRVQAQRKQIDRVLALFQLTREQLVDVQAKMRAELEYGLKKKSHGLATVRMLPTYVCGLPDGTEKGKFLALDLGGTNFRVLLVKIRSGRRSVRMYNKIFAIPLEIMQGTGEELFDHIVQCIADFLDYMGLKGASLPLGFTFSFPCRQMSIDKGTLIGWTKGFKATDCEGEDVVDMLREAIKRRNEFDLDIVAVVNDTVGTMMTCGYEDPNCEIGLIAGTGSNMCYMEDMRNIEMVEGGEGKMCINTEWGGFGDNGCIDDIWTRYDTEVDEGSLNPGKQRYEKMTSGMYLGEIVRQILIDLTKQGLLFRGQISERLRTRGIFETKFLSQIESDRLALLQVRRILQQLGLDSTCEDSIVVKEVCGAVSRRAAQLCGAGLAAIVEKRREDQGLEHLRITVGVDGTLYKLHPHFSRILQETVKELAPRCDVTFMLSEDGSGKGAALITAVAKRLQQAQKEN
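test system = in-house recombinant HK5 (HKDC1) enzyme | amount = HKDC1 at 5 µg/mL | control set = DMSO-enzyme wells negative, buffer-substituted wells positive | compound = one dose of 20 µM, 1% DMSO | schedule = reaction time 90 min, room temperature, protected from light | technique = resorufin fluorescence at 613 nm | reagent = glucose with 1 mM ATP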
Diaphorase act: counter-screen for diaphorase-based assays: diaphorase activators and chemical reducers; Diaphorase/resazurin coupled assay, resorufin fluorescence, 16 min; hits give high values; 1 = vehicle wells, 0 = NADH-free wells; AID 1229; actives 0.005% (n = 190,000); activation factor at 20 µM;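 active = diaphorase activity raised at least twofold by the compound at 20 µM; inactive = activation factor below 2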
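Assay system: Purified diaphorase enzyme from Clostridium kluyveri | Amount: Enzyme 0.07 U/mL final | Dosing: Compound 20 µM once, DMSO 1% | Timing: 16 min reaction at room temperature | Detection: Fluorescence, excitation 544 nm and emission 590 nm | Evaluation: Higher resorufin formation from activation or reduction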
PfGluPho inh: PfG6PD (Plasmodium falciparum) enzyme inhibition. inhibition, % at 20 µM. PfGluPho enzyme, NADPH resazurin-diaphorase fluorescence. actives 0.78% (n = 350,000);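 active = inhibition reaching at least a set limit at 20 µM in the primary screen, cut at about 59% in these data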
G6PDH counter: L. mesenteroides G6PDH inhibition counter-screen; Purified L. mesenteroides G6PDH, diaphorase/resazurin coupled fluorescence, 45 min; inhibition, % at 5 µM; actives 0.12% (n = 200,000); AID 1020; in the data active = inhibition above about 50%
Diaphorase inh: inhibits diaphorase or chemically oxidizes, flagging diaphorase assay artifacts | AID 1217 | actives 0.69% (n = 190,000) | diaphorase resazurin-to-resorufin fluorescence, NADH, 16 min; bacterial (C. kluyveri) enzyme, not human | inhibition, % at 20 µM;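 active = primary screen inhibition at 20 µM above a set limit, cut at about 50% in these data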
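Test system: Clostridium kluyveri diaphorase enzyme / Quantity: diaphorase at 0.14 U/mL in enzyme working solution / Incubation: 16-min room-temperature incubation before reading / Benchmarks: NADH-free wells as positive control, DMSO-only neutral wells / Signal: resorufin fluorescence 544/590 nm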
TbHK1 inh: blocks Trypanosoma brucei hexokinase 1 activity. recombinant TbHK1, G6PDH-coupled NADH A340. inhibition, % at 10 µM. actives 0.11% (n = 220,000). AID 1430;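 active = inhibition of 50% or more in the single-dose primary screen; inactive = inhibition below 50%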
HKDC1 act conf: confirmation of human HKDC1 activators | shares compounds with HKDC1 inhibitor | recombinant HKDC1, G6PDH/diaphorase resazurin fluorescence; hits give low values | inhibition, % at 20 µM | actives 14% (n = 740) | AID 504708;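 active = inhibition at or below a set negative limit, negative inhibition meaning the enzyme was activated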
Hits are given with their value; i = inactive; nt = no result shown.

SMILES	HKDC1 inhibitor	Diaphorase act	PfGluPho inh	G6PDH counter	Diaphorase inh	TbHK1 inh	HKDC1 act conf
CC1Cc2ccccc2N1C(=O)CN(C)CC(=O)Nc1cccc(F)c1 (stereo not given)	i	nt	i	nt	nt	nt	nt
CC(=O)Nc1ccc2cc3ccc(NC(C)=O)cc3nc2c1	43	nt	i	nt	nt	i	i
COC(=O)CCC(=O)OC1(C)C(=O)C=C2C=C(C3CC3)N(CCCCO)C=C2C1=O (stereo not given)	i	nt	i	nt	nt	i	nt
CC(=O)N1c2ccc(Cl)cc2C2C=CCC2C1c1cccc2ccccc12 (stereo not given)	42.5	i	i	i	i	i	i
O=[N+]([O-])c1cccc(-c2cc(C(F)(F)F)n3nc(-c4ccccc4)cc3n2)c1	i	nt	i	nt	nt	i	nt
COc1ccc(NC(=O)c2ccc(=O)[nH]c2)cc1S(=O)(=O)N1CCCCC1	nt	i	nt	i	i	i	nt
Cn1c2ccccc2c(=O)c2c(=O)n(-c3ccc(F)cc3)c(-c3cccs3)nc21	68	nt	i	nt	nt	i	i
Cc1cccc(-c2nc3c(s2)CCc2onc(-c4ccc(Br)cc4)c2-3)c1	i	nt	i	nt	nt	nt	nt
CN(C)C(=O)C(NC(=O)c1ccccc1)=C(Cl)Cl	i	i	i	i	i	i	nt
Cc1cc(=O)n2[nH]c(SCc3ccccc3Cl)nc2n1	i	nt	i	nt	nt	nt	nt
CC(=O)Nc1ccc(C2=NNC(=Nc3ccc(S(=O)(=O)N4CCOCC4)cc3)SC2)cc1	i	nt	i	nt	nt	i	-234
O=C(CN(C(=O)CCC(=O)Nc1ccccn1)c1ccc2c(c1)OCO2)NCc1ccc(F)cc1	i	nt	i	nt	nt	nt	i
Cc1cc(C(=O)COC(=O)c2cc(O)c3ccccc3c2O)c(C)n1CC1CCCO1 (stereo not given)	46.6	i	78.4	i	i	i	i
Cc1cc([N+](=O)[O-])nn1CC(=O)N/N=C/c1ccc(O)cc1O	i	nt	i	nt	nt	i	i
Cc1cccc(N(CC(=O)NC2CCCCC2)C(=O)Cn2nnc(-c3ccc(C)o3)n2)c1	i	i	i	i	i	i	nt
O=C1C=CC2(C=C1)O[C@H](Cc1ccccc1)[C@@H](Cc1ccccc1)O2	38	nt	i	nt	nt	nt	i
[S-]c1nnc(-c2ccc(Br)cc2)n1-c1ccccc1.[Zn+2]	49	nt	i	nt	nt	nt	i
COc1ccccc1Cn1c(C)nc2ccccc21	i	nt	i	nt	nt	i	nt
CN(CCN1CCOCC1)Cc1nc(-c2cccs2)no1	i	i	i	i	i	i	nt
CN1OC[C@@H]2CN(Cc3ccccc3)[C@H](c3cccc(-c4ccc(C#N)cc4)c3)C[C@@H]21	i	nt	i	nt	nt	nt	nt
O=C(CN(c1ccc(F)cc1)S(=O)(=O)c1ccccc1)N1CCOCC1	i	nt	i	nt	nt	nt	nt
O=C(Nc1ccc(Nc2ccncc2)cc1)c1ccc(Nc2ccnc3ccc([N+](=O)[O-])cc23)cc1	43.7	nt	i	nt	nt	i	i
Cc1ccccc1C1(O)c2ccccc2-c2ccccc21	nt	nt	i	nt	nt	nt	nt
CCN(C(=O)C(C)N1C(=O)/C(=C/c2ccco2)SC1=S)C1CCS(=O)(=O)C1 (stereo not given)	i	nt	i	nt	nt	nt	nt
Cc1ccc(NC(=O)CN2C(=O)S/C(=C/c3ccc(-c4cc(C(=O)O)ccc4C)o3)C2=O)cc1C	43	i	i	i	71	i	i
SMILES	HKDC1 inhibitor	Diaphorase act	PfGluPho inh	G6PDH counter	Diaphorase inh	TbHK1 inh	HKDC1 act conf
CCOC(=O)c1c(-c2ccc(C)o2)csc1NC(=O)CN1CCOCC1	i	i	i	i	i	i	nt
COc1ccc(-c2sc(Nc3ccc(F)c(F)c3F)nc2CCC(=O)NN)cc1	i	nt	i	nt	nt	nt	nt
COc1ccc(NC(=O)CN(C)C(=O)CN2C(=O)C3CCCCC3C2=O)cc1 (stereo not given)	i	nt	i	nt	nt	nt	nt
Fc1ccccc1N=C1NN=C(c2ccccc2)CS1	i	i	i	i	i	i	-53.4
Cc1ncc([N+](=O)[O-])n1Cc1ccc(F)cc1	i	i	i	i	i	i	nt
C=CC(=O)N1C/C(=C/c2ccccc2)C(=O)/C(=C\c2ccccc2)C1	37.5	nt	i	nt	nt	nt	i
Cc1cccnc1N1C(=O)c2ccc(C(=O)O)cc2C1=O	i	nt	i	nt	nt	nt	nt
CCOC(=O)C1=C(Cc2ccc(Cl)cc2)C(=O)c2ccccc2C1=O	60	i	94	55	i	i	i
Cc1ccc(-c2nc(NC(=O)CSc3cc(C)c4ccccc4n3)ns2)cc1	57	i	i	i	66	i	i
CC1(C)CC[C@]2(C(=O)n3ccnc3)CC[C@]3(C)[C@H](C(=O)C=C4[C@@]5(C)C=C(C#N)C(=O)C(C)(C)[C@@H]5CC[C@]43C)[C@@H]2C1	48	nt	i	nt	nt	nt	i
CCc1nc2c(c(=O)c3ccccc3n2C)c(=O)n1-c1ccc(F)cc1	48	i	i	i	74	i	i
Clc1ccc(CSc2ncnc3c2ncn3C2CCCCO2)cc1 (stereo not given)	i	nt	i	nt	nt	nt	nt
Fc1ccc(N=C2NN=C(c3cc(F)ccc3F)CS2)cc1	i	i	i	i	i	i	-131.9
Cc1n[nH]c(=O)c2c(NC(=O)CSc3nnc(C4CC4)n3C)oc(C)c12	39.7	nt	i	nt	nt	nt	i
CCn1c(SCc2nc3ccccc3[nH]2)nnc1-c1cccnc1	i	i	i	i	i	i	nt
